The test system of test [1] is Mus musculus. The test is described as follows: Antiinflammatory activity in ovalbumin-sensitized and challenged BALB/c mouse model assessed as attenuation of methacholine-induced increase in central airways responsiveness at 85 ug/g administered via nebulization 24 hrs after ovalbumin challenge measured after 15 mins. The test is classed as functional, organism-based. The essentials:
(§1)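 Mice OVA-sensitized, then nebulized 6% OVA in PBS (or PBS alone) 25 min/day on days 14–20. Day 21, 24 h after last challenge: ketamine 50 mg/kg plus xylazine 10 mg/kg, intubated, ventilator-based resistance measured. Baseline resistance re-measured 15 min after drug. Then nebulized methacholine (0–100 mg/mL in PBS) dose-response via ventilator circuit. Maximum R and RN read; means ± SE, n = 12/group.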

The test system of test [2] is Mus musculus. Put plainly: Antiinflammatory activity in ovalbumin-sensitized and challenged BALB/c mouse model assessed as attenuation of methacholine-induced maximum total lung resistance at 85 ug/g administered via nebulization 24 hrs after ovalbumin challenge measured after 15 mins. The test is classed as functional, organism-based. The essentials:
as §1

The target in test [3] is T1, Arginase-1 (Homo sapiens, UniProt P05089).
T1 sequence (P05089 whole entry): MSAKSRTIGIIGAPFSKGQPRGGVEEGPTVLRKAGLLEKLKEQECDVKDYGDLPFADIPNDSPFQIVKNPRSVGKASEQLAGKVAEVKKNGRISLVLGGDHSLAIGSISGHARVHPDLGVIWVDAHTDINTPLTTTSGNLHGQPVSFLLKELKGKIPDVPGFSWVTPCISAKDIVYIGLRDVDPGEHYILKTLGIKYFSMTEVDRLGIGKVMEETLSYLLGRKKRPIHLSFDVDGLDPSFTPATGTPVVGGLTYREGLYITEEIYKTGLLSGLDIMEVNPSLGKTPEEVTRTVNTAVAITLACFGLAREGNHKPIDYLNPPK
The test is described as follows: Inhibition of human recombinant full length arginase 1 expressed in Escherichia coli BL21(DE3) by fixed point assay.

In test [4] the target is T2, Nitric oxide synthase, inducible (Mus musculus, UniProt P29477).
T2 sequence (P29477 whole entry): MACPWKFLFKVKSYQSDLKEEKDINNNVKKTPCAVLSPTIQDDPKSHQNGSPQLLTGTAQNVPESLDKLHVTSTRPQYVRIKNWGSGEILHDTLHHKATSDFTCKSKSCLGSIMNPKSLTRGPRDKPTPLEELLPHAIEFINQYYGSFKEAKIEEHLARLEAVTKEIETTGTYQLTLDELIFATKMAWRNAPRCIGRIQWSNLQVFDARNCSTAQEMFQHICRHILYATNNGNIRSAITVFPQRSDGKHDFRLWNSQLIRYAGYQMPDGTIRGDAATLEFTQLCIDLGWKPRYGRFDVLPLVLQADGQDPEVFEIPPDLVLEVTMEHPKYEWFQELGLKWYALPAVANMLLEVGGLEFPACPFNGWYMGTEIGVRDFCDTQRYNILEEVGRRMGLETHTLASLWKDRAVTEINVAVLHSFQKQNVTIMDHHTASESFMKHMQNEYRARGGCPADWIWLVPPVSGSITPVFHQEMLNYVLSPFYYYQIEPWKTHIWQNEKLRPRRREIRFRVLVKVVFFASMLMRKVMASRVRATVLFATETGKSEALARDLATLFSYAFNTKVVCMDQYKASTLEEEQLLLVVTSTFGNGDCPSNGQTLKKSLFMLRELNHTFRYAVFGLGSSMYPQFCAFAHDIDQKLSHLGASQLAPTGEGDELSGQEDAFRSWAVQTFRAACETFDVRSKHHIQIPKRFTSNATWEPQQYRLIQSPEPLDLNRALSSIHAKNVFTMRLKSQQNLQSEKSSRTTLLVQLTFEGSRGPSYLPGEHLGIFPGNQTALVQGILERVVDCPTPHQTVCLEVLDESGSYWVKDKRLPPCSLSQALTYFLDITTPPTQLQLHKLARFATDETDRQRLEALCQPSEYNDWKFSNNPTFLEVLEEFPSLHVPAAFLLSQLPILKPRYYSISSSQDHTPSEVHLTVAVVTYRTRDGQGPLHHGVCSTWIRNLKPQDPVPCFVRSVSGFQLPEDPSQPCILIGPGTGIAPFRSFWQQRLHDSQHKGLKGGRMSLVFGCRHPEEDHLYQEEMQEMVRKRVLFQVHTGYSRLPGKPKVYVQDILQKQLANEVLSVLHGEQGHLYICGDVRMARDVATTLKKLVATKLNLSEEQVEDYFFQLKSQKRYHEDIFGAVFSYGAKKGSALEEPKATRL
Put plainly: Inhibition of mouse recombinant iNOS.

Test [5] addresses Nitric oxide synthase 1 (Rattus norvegicus, UniProt P29476). Put plainly: Inhibition rat recombinant nNOS.
The target in test [6] is T1, Arginase-1. The test is described as follows: Inhibition of human recombinant full length arginase 1 expressed in Escherichia coli BL21(DE3) by surface plasmon resonance assay.

Activity calls are given as the source filed them. The rule behind the calls is not given here.

The values that follow come from ChEMBL document CHEMBL1157817, “2-aminoimidazole amino acids as inhibitors of the binuclear manganese metalloenzyme human arginase I” (J Med Chem, 2010).

For orientation: Ki means the equilibrium dissociation constant of an inhibitor or competing ligand from its target. The term IC50 denotes the concentration at which inhibition is half-maximal. One may read the Kd as a measure of binding affinity in units of concentration.

Sequence of Nitric oxide synthase 1 (P29476 whole entry): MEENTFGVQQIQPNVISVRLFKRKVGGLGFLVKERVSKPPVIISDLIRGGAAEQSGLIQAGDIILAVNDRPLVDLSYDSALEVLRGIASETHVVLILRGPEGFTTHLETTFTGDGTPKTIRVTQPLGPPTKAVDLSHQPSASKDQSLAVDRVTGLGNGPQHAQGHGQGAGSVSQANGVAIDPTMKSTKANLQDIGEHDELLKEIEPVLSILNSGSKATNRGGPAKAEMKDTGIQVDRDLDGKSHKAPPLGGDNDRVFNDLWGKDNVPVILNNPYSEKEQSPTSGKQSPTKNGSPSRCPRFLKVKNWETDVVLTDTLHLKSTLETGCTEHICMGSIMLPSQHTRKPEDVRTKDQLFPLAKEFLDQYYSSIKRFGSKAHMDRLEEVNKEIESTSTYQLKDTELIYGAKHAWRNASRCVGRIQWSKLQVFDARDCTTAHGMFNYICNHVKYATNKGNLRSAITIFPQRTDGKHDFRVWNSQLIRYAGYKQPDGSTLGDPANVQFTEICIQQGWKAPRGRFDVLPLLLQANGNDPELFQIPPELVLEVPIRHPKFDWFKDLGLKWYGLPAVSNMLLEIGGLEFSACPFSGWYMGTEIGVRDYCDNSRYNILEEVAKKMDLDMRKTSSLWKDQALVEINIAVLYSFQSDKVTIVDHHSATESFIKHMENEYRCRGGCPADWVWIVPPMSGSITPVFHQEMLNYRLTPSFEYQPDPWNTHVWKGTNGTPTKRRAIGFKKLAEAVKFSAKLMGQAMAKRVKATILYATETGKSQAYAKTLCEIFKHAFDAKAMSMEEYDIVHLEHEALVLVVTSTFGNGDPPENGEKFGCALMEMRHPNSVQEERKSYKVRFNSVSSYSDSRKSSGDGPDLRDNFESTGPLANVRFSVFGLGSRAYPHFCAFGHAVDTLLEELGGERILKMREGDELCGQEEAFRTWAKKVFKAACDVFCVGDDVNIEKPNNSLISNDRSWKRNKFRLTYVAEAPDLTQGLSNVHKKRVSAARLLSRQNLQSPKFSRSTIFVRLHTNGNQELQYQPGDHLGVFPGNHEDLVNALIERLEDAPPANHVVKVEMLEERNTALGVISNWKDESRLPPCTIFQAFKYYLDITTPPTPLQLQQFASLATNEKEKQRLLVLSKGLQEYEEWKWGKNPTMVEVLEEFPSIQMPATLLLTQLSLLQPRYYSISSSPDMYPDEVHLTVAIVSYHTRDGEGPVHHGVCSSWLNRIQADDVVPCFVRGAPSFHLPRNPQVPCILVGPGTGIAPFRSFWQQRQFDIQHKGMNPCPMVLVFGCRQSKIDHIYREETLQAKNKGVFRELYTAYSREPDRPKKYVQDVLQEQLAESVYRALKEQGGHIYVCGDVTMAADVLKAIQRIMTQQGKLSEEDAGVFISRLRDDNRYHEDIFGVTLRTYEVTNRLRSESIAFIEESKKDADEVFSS

On to `Nc1nccn1CCC[C@H](N)C(=O)O`, for which the inhibition entry in test [1] and in test [2] was “Active” in each case. In addition, in test [3], the Ki worked out at 4 µM. Also, the IC50 in test [4] was 480 µM; in test [5] it was 135 µM. Also, the dissociation constant Kd in test [6] was determined as 2 µM.

For `N[C@@H](CCCNc1ncc[nH]1)C(=O)O`, the Ki in test [3] came out at 500 µM.

In the case of `Nc1ncc[nH]1`, the inhibitory constant (Ki) in test [3] came out at 3600 µM.
